In ChEMBL document CHEMBL3244174, “Synthesis and biological activity of some new furan quaternary salts” (J Med Chem, 1977):

Assays:
Candida albicans = test: Antifungal activity against Candida albicans SKF 2270 assessed as growth inhibition by agar dilution method; format: functional
Cryptococcus neoformans = test: Antifungal activity against Cryptococcus neoformans 103 assessed as growth inhibition by agar dilution method; format: functional
[1] = tested on: Trichophyton mentagrophytes; test: Antifungal activity against Trichophyton mentagrophytes A-280 USPHS assessed as growth inhibition by agar dilution method; format: functional
Trichophyton rubrum = test: Antifungal activity against Trichophyton rubrum 252 CSTM assessed as growth inhibition by agar dilution method; format: functional
Microsporum canis = test: Antifungal activity against Microsporum canis VM-200 USPHS assessed as growth inhibition by agar dilution method; format: functional
Nannizzia gypsea = test: Antifungal activity against Microsporum gypseum 153 CSTM assessed as growth inhibition by agar dilution method; format: functional
Histoplasma capsulatum = test: Antifungal activity against Histoplasma capsulatum RNSH Hi-70 1/2 assessed as growth inhibition by agar dilution method; format: functional
Staphylococcus aureus = test: Antibacterial activity against Staphylococcus aureus ATCC 6538 assessed as growth inhibition after 24 hrs by dilution tube method; format: functional; details: ATCC 6538, 24 h
Procedure, shortened: (§1)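 Broth tube dilution in Tryptone Soya Broth, duplicate tubes at each concentration. MIC (μg/ml) was the highest dilution preventing visible growth. Nitrofurantoin run under the same conditions.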

Enterococcus faecalis = test: Antibacterial activity against Streptococcus faecalis ATCC 10541 assessed as growth inhibition after 24 hrs by dilution tube method; format: functional; details: ATCC 10541, 24 h; procedure, shortened: as §1
Pseudomonas aeruginosa = test: Antibacterial activity against Pseudomonas aeruginosa ATCC 10145 assessed as growth inhibition after 24 hrs by dilution tube method; format: functional; details: ATCC 10145, 24 h; procedure, shortened: as §1
Klebsiella pneumoniae = test: Antibacterial activity against Klebsiella pneumoniae ATCC 10031 assessed as growth inhibition after 24 hrs by dilution tube method; format: functional; details: ATCC 10031, 24 h; procedure, shortened: as §1
Salmonella typhi = test: Antibacterial activity against Salmonella typhi 115 assessed as growth inhibition after 24 hrs by dilution tube method; format: functional, Salmonella enterica subsp. enterica serovar Typhi; details: Salmonella enterica, 115, 24 h
Procedure, shortened: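 Dilution tube method in Tryptone Soya Broth; MIC (μg/ml) taken as highest dilution preventing visible growth; duplicates at every concentration; nitrofurantoin reference run under same conditions.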

[2] = tested on: Agrobacterium tumefaciens; test: Antibacterial activity against Agrobacterium tumefaciens NRRL B-36 assessed as growth inhibition after 24 hrs by dilution tube method; format: functional; details: NRRL B-36, 24 h; procedure, shortened: as §1
Escherichia coli = test: Antibacterial activity against Escherichia coli 114 assessed as growth inhibition after 24 hrs by dilution tube method; format: functional; details: Escherichia coli, 114, 24 h; procedure, shortened: as §1
[3] = tested on: Mycobacterium tuberculosis; test: Antibacterial activity against Mycobacterium tuberculosis H37Rv assessed as growth inhibition by serial dilution method; format: functional
Procedure, shortened: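 M. tuberculosis H37Rv maintained on Lowenstein–Jensen medium; tested in Youman's medium by serial dilution.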

Compound | MIC (Candida albicans) [µg/mL] | MIC (Cryptococcus neoformans) [µg/mL] | MIC [1] [µg/mL] | MIC (Trichophyton rubrum) [µg/mL] | MIC (Microsporum canis) [µg/mL] | MIC (Nannizzia gypsea) [µg/mL] | MIC (Histoplasma capsulatum) [µg/mL] | MIC (Staphylococcus aureus) [µg/mL] | MIC (Enterococcus faecalis) [µg/mL] | MIC (Pseudomonas aeruginosa) [µg/mL] | MIC (Klebsiella pneumoniae) [µg/mL] | MIC (Salmonella typhi) [µg/mL] | MIC [2] [µg/mL] | MIC (Escherichia coli) [µg/mL] | MIC [3] [µg/mL]
C[N+](C)(CCCCOc1ccc(Cl)cc1)Cc1ccc([N+](=O)[O-])o1.[Br-] | > 200 | > 200 | > 200 | > 200 | > 200 | > 200 | > 200 | 100 | > 200 | 100 | 100 | > 200 | > 200 | > 200 | 
C[N+](C)(CCCCCCCCCCOc1c(Br)cc(Br)cc1Br)Cc1ccc([N+](=O)[O-])o1.[Br-] | > 200 | 4 |  | > 200 | > 200 | > 200 | > 200 | 2 | 4 | 3 | 4 | > 200 | 10 | > 200 | 7.5
C[N+](C)(CCCCCCCCCCCCOc1c(Br)cc(Br)cc1Br)Cc1ccc([N+](=O)[O-])o1.[Br-] | > 200 | 200 | > 200 | > 200 | > 200 |  | > 200 | 200 | 200 | 50 | 200 | > 200 | > 200 |  | 100
C[N+](C)(CCCCOc1ccc(Cl)cc1)Cc1ccc(Br)o1.[Br-] | > 200 | > 200 | > 200 | > 200 | > 200 | > 200 | > 200 | 100 | 100 | 50 | 100 | 100 | 100 | 100 | 
C[N+](C)(CCCCCOc1ccccc1Cl)Cc1ccc(Br)o1.[Br-] | > 200 | > 200 | > 200 | > 200 | > 200 | > 200 | > 200 | 50 | > 200 | 50 | 100 | > 200 | > 200 | > 200 | 
Cc1cc(OCCCCCCCCCC[N+](C)(C)Cc2ccc([N+](=O)[O-])o2)c(C(C)C)cc1Cl.Cc1ccc(S(=O)(=O)[O-])cc1 | > 200 | 100 | 200 | > 200 | > 200 | > 200 | > 200 | 200 | 100 | 50 | 200 | > 200 |  | > 200 | 25
C[N+](C)(CCOc1c(Br)cc(Br)cc1Br)Cc1ccc(Br)o1.[Br-] | > 200 | 50 | 100 | > 200 | 100 | > 200 | 100 | 25 | 25 | 25 | 25 | > 200 | 100 | > 200 | 
C[N+](C)(CCCCOc1ccccc1Cl)Cc1ccc(Br)o1.[Br-] | > 200 | > 200 | > 200 | > 200 | > 200 | > 200 | > 200 | 100 | > 200 | 100 | 100 | > 200 | > 200 | > 200 | 
Cc1cc(OCCCCCC[N+](C)(C)Cc2ccc([N+](=O)[O-])o2)c(C(C)C)cc1Cl.[Br-] | > 200 | 25 | > 200 | 200 | 100 | > 200 | > 200 | > 200 | > 200 | > 200 | > 200 | > 200 | > 200 | > 200 | 
C[N+](C)(CCCCOc1ccccc1Cl)Cc1ccc([N+](=O)[O-])o1.[Br-] | > 200 | > 200 | > 200 | > 200 | > 200 | > 200 | > 200 | 100 | > 200 | 100 | 100 | > 200 | > 200 | > 200 | 
